Test results from ChEMBL document CHEMBL1135736, “Synthesis and biological evaluation of a new furo[2,3-h]quinolin-2(1H)-one” (J Med Chem, 2002).

What was measured:
Mus musculus [1] = species: Mus musculus; test: Mean survival time when 0.3x10E-6 viable cells were injected and challenge performed 21 days after injection of photoinactivated cells; format: ADME, organism-based; conditions: in vivo, 504 h
Procedure, shortened: (§1)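 Mice, groups of 10, primed by ip injection of 5 × 10^6 Ehrlich cells. Before injection, these cells were photoinactivated with UVA light (2.7 kJ m-2) in the presence of 2 μM drug. Viable untreated Ehrlich cells were given later as the tumor challenge, at varying cell numbers and times after priming. Mortality (%) and mean survival time (days) were recorded.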

Mus musculus [2] = species: Mus musculus; test: Mean survival time when 0.3x10E-6 viable cells were injected and challenge performed 8 days after injection of photoinactivated cells; format: ADME, organism-based; conditions: in vivo, 192 h; procedure, shortened: as §1
Mus musculus [3] = species: Mus musculus; test: Mean survival time when 1x10E-6 viable cells were injected and challenge performed 21 days after injection of photoinactivated cells; format: ADME, organism-based; conditions: in vivo, 504 h; procedure, shortened: as §1
Mus musculus [4] = species: Mus musculus; test: Percent mortality observed when 0.3x10E-6 viable cells were injected and challenge performed 8 days after injection of photoinactivated cells; format: ADME, organism-based; conditions: in vivo, 192 h; procedure, shortened: as §1
Mus musculus [5] = species: Mus musculus; test: Percent mortality observed when 4x10E-6 viable cells were injected and challenge performed 21 days after injection of photoinactivated cells; format: ADME, organism-based; conditions: in vivo, 504 h; procedure, shortened: as §1
[6] = Antiproliferative effect on DNA synthesis of mammalian cells upon UVA irradiation.; format: functional; conditions: light or radiation study, read-out: ID50
Procedure, shortened: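 Ehrlich cells, DNA synthesis inhibition. Cells held with 2 µM drug and exposed to graded UVA doses. ID50 is the UVA dose (kJ m-2) giving 50% inhibition, calculated by probit analysis, pooled from several experiments.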

Mus musculus [7] = species: Mus musculus; test: Mean survival time when 4x10E-6 viable cells were injected and challenge performed 21 days after injection of photoinactivated cells; format: ADME, organism-based; conditions: in vivo, 504 h; procedure, shortened: as §1
[8] = Antiproliferative effect on clonal growth of mammalian cells upon UVA irradiation.; format: functional; conditions: light or radiation study, read-out: ID50
Procedure, shortened: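 CHO cells, clonal growth (colony-forming) inhibition. Cells given graded UVA doses in the presence of 2 µM drug. Reported ID50 is the UVA dose (kJ m-2) producing 50% inhibition, derived by probit analysis over several experiments.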

Mus musculus [9] = species: Mus musculus; test: Percent mortality observed when 0.3x10E-6 viable cells were injected and challenge performed 21 days after injection of photoinactivated cells; format: organism-based; conditions: in vivo, 504 h; procedure, shortened: as §1
Mus musculus [10] = species: Mus musculus; test: Percent mortality observed when 0.3x10E-6 viable cells were injected and challenge performed 15 days after injection of photoinactivated cells; format: organism-based; conditions: in vivo, 360 h; procedure, shortened: as §1
Mus musculus [11] = species: Mus musculus; test: Percent mortality observed when 1x10E-6 viable cells were injected and challenge performed 21 days after injection of photoinactivated cells; format: ADME, organism-based; conditions: in vivo, 504 h; procedure, shortened: as §1
Mus musculus [12] = species: Mus musculus; test: Mean survival time when 0.3x10E-6 viable cells were injected and challenge performed 15 days after injection of photoinactivated cells; format: ADME, organism-based; conditions: in vivo, 360 h; procedure, shortened: as §1

| Structure (SMILES) | Mean survival time (Mus musculus [1]) [days] | Mean survival time (Mus musculus [2]) [days] | Mean survival time (Mus musculus [3]) [days] | Mortality (Mus musculus [4]) [%] | Mortality (Mus musculus [5]) [%] | IC50 [6] [kJ m-2] | Mean survival time (Mus musculus [7]) [days] | IC50 [8] [kJ m-2] | Mortality (Mus musculus [9]) [%] | Mortality (Mus musculus [10]) [%] | Mortality (Mus musculus [11]) [%] | Mean survival time (Mus musculus [12]) [days] |
| --- | --- | --- | --- | --- | --- | --- | --- | --- | --- | --- | --- | --- |
| Cc1cc2c(o1)c(C)cc1c(CO)cc(=O)n(C)c12 | > 60 | 21.3 | 10.6 | 70 | 100 | 0.65 | 15.8 | 0.02 | 0 | 35 | 30 | 25 |
| COc1c2occc2cc2ccc(=O)oc12 [METHOXSALEN] | – | – | – | – | – | 36.6 | – | 0.84 | – | – | – | – |
